Converted amounts (≈) assume the structure as drawn.
Key:
[1] = Selectivity index, ratio of Ki for human CatL to Ki for Trypanosoma brucei rhodesiense rhodesain
Outline: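 Ki(hCatL)/Ki(RD). Fluorimetric assays at 25 °C: RD in 50 mM sodium acetate pH 5.5; hCatL in 50 mM Tris pH 6.5; both buffers with 5 mM EDTA, 200 mM NaCl, 0.005% Brij35. Ki derived from IC50 by Cheng-Prusoff. Each value is the mean of two measurements, each done in duplicate.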

[2] = Intrinsic clearance in human liver microsomes at 2 uM after 30 mins in presence of NADPH by LC-MS/MS method; assay type: ADME, microsome; settings: read-out: CLH
[3] = system: Trypanosoma brucei rhodesiense; assay: Antitrypanosomal activity against bloodstream form of Trypanosoma brucei rhodesiense STIB 900 assessed as parasite growth inhibition after 72 hrs by Alamar blue assay; assay type: functional; settings: STIB 900, 72 h
Outline: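 Standard 72 h growth-inhibition assay with STIB 900 bloodstream trypomastigotes and Alamar Blue read-out. Value is the mean of at least 2 measurements.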

Cytochrome P450 3A4 = Cytochrome P450 3A4 (Homo sapiens, UniProt P08684); assay: Inhibition of CYP3A4 in human liver microsomes using DBF as substrate by fluorescence assay; assay type: ADME
Cytochrome P450 3A4, sequence (P08684 whole entry): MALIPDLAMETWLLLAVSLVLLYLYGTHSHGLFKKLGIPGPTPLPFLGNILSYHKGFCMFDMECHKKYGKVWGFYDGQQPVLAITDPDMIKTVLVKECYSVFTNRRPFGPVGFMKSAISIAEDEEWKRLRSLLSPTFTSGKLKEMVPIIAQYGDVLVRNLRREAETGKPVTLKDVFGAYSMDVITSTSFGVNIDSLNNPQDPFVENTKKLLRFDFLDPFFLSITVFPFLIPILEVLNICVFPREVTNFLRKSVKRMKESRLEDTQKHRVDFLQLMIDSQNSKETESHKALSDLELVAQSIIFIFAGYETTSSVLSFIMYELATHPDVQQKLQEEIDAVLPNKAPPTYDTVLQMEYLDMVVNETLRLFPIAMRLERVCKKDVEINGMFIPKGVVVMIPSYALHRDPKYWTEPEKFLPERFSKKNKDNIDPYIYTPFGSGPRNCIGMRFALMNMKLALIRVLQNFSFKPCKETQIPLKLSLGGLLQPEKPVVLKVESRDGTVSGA
Outline: (§1)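 Human liver microsomes with CYP-selective substrate metabolism reactions for 2C9, 2D6 and 3A4.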

[4] = Intrinsic clearance in mouse liver microsomes at 2 uM after 30 mins in presence of NADPH by LC-MS/MS method; assay type: ADME, microsome; settings: read-out: CLH
Procathepsin L = Procathepsin L (Homo sapiens, UniProt P07711); assay: Inhibition of human CatL using Cbz-Phe-Arg-AMC as substrate measured over 30 mins by fluorimetric method
Procathepsin L, sequence (P07711 whole entry): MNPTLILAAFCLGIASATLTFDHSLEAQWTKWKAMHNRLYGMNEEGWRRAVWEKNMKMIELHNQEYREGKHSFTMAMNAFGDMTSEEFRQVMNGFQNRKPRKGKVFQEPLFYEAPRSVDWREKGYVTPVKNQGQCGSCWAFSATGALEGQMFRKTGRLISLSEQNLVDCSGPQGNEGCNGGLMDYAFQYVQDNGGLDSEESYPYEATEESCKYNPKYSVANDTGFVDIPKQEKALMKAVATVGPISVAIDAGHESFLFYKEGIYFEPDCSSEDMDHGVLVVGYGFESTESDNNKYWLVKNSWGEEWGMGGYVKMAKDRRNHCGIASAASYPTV
Outline: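 Human cathepsin L in a fluorimetric assay in 50 mM Tris pH 6.5, 5 mM EDTA, 200 mM NaCl, 0.005% Brij35 at 25 °C. Ki was calculated from IC50 by Cheng-Prusoff. Value is the average of two measurements, each in duplicate.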

[5] = Permeability of the compound after 15 hrs by PAMPA; assay type: physicochemical; settings: read-out: permeability
Rhodesain = Rhodesain (Trypanosoma brucei rhodesiense, UniProt Q95PM0); assay: Inhibition of Trypanosoma brucei rhodesiense rhodesain using Cbz-Phe-Arg-AMC as substrate by fluorimetric method
Rhodesain, sequence (Q95PM0 whole entry): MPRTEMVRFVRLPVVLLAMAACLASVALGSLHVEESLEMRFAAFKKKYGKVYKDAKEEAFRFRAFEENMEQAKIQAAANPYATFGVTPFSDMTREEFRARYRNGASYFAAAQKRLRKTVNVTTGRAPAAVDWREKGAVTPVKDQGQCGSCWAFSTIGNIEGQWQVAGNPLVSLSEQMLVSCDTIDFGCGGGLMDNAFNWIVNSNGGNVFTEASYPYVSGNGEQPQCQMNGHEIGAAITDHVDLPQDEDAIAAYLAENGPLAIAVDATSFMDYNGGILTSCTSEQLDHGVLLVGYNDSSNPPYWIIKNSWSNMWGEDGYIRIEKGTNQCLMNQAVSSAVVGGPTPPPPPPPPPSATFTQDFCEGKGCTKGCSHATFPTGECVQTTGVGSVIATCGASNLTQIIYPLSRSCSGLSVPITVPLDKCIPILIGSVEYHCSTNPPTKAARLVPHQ
Outline: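 Fluorescence-based assay run at 25 °C in 50 mM sodium acetate pH 5.5 with 5 mM EDTA, 200 mM NaCl and 0.005% Brij35. IC50 values were converted to Ki with the Cheng-Prusoff equation. Values are the average of two measurements, each done in duplicate.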

[6] = Solubility of the compound at pH 6.5 by LYSA; assay type: physicochemical; settings: buffer
Outline: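 Lyophilization solubility assay at pH 6.5.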

[7] = Clearance in C57BL/6J mouse at 1.5 mg/kg, iv as bolus dose by LC-MS/MS analysis; assay type: ADME, organism-based; settings: in vivo
Outline: (§2)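 Mice given single i.v. dose in N-methylpyrrolidinone / 40% (v/v) aqueous hydroxypropyl-γ-cyclodextrin (30/70 v/v). Blood into K₂EDTA at 5 min, 15 min, 30 min, 1, 2, 4, 8 h, sublingually or by terminal cardiac puncture under isoflurane. Plasma spun at 3000 × g, 5 min, 4 °C, stored at -20 °C. Plasma levels by LC–MS/MS; parameters by non-compartmental analysis.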

L6 = assay: Cytotoxicity against rat L6 cells after 72 hrs by Alamar blue assay; assay type: cell-based; settings: L6, 72 h
Outline: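 Rat skeletal myoblast L6 cells in an Alamar Blue growth-inhibition assay. Value is the mean of at least 2 measurements.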

Cytochrome P450 2D6 = Cytochrome P450 2D6 (Homo sapiens, UniProt P10635); assay: Inhibition of CYP2D6 in human liver microsomes using AMMC as substrate by fluorescence assay; assay type: ADME; outline: as §1
Cytochrome P450 2D6, sequence (P10635 whole entry): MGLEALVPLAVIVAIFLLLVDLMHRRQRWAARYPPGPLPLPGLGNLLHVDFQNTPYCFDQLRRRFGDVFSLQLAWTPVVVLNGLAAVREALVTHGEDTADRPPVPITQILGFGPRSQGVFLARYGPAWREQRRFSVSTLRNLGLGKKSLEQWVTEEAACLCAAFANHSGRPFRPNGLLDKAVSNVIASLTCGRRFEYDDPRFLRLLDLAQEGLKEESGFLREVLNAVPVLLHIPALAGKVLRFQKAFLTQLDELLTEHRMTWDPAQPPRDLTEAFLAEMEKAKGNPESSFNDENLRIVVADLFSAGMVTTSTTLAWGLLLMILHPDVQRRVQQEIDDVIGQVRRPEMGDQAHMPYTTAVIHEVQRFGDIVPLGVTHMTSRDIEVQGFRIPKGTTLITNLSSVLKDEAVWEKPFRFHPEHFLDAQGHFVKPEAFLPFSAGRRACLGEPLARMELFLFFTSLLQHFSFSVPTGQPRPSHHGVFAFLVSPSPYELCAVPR

Cytochrome P450 2C9 = Cytochrome P450 2C9 (Homo sapiens, UniProt P11712); assay: Inhibition of CYP2C9 in human liver microsomes using MFC as substrate by fluorescence assay; assay type: ADME; outline: as §1
Cytochrome P450 2C9, sequence (P11712 whole entry): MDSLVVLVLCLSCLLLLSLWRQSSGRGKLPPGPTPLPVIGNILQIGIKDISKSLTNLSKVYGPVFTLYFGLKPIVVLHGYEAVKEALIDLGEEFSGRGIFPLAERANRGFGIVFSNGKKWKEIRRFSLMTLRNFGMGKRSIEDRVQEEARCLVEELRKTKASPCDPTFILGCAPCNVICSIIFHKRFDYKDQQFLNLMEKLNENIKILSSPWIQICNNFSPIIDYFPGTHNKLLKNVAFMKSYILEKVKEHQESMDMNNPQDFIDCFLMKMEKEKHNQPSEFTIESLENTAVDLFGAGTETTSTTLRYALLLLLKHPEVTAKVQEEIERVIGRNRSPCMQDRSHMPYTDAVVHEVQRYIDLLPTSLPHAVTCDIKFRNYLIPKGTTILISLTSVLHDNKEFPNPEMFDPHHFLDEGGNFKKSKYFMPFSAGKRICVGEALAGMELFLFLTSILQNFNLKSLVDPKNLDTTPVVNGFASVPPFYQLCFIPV

[8] = Octanol-water intrinsic distribution co-efficient, log D of the compound at 100 uM at pH 7.4 after 16 to 22 hrs by CAMDIS assay; assay type: physicochemical
Outline: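 Octanol/aqueous buffer (pH 7.4) intrinsic distribution coefficient measured in the CAMDIS carrier-mediated distribution system.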

[9] = Half life in C57BL/6J mouse at 1.5 mg/kg, iv as bolus dose by LC-MS/MS analysis; assay type: ADME, organism-based; settings: in vivo; outline: as §2
[10] = Unbound fraction in human plasma; assay type: ADME, cell-free
[11] = Volume of distribution at steady state in C57BL/6J mouse at 1.5 mg/kg, iv as bolus dose by LC-MS/MS analysis; assay type: ADME, organism-based; settings: in vivo, read-out: Vdss; outline: as §2
[12] = system: Trypanosoma brucei rhodesiense; assay: Antitrypanosomal activity against bloodstream form of Trypanosoma brucei rhodesiense STIB 900 infected in NMRI mouse assessed as reduction of parasitemia at 50 mg/kg, po administered for 3 consecutive days starting 1 day post infection measured at 24 hrs post last dose relative to control; assay type: functional; design: scale not given: the % may be the effect or the level left
Outline: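 Female mice infected with STIB900 were dosed orally at 50 mg/kg/day on three consecutive days, starting 1 day post-infection. Compound was in 100% DMSO diluted 10-fold in distilled water, given at 0.1 mL/10 g. Tail-blood parasitaemia was measured 24 h after the last dose versus 4 untreated infected controls. Values are means of 2 mice.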

[13] = Selectivity index, ratio of IC50 for rat L6 cells to IC50 for bloodstream form of Trypanosoma brucei rhodesiense STIB 900; assay type: toxicity; settings: read-out: Ratio IC50
Outline: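 Ratio of L-6 rat skeletal myoblast IC50 to T. b. rhodesiense STIB 900 bloodstream trypomastigote IC50, both from Alamar Blue growth-inhibition assays. Each IC50 is the mean of at least 2 measurements.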

[14] = system: Trypanosoma brucei rhodesiense; assay: Antitrypanosomal activity against bloodstream form of Trypanosoma brucei rhodesiense STIB 900 assessed as parasite growth inhibition after 48 hrs by Alamar blue assay; assay type: functional; settings: STIB 900, 48 h
Outline: (§3)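 Bloodstream STIB 900 trypomastigotes, 1x10⁴ per well, exposed to eleven 3-fold serial dilutions at 37 °C/5% CO₂ for the stated pulse time. Parasites were then pelleted and washed four times, and an aliquot was regrown 72 h drug-free in triplicate plates. Resazurin was added for 2–4 h, fluorescence read at ex 536/em 588 nm, and IC50 taken by linear regression of sigmoidal curves. Melarsoprol served as control.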

[15] = system: Trypanosoma brucei rhodesiense; assay: Antitrypanosomal activity against bloodstream form of Trypanosoma brucei rhodesiense STIB 900 assessed as parasite growth inhibition after 6 hrs by Alamar blue assay; assay type: functional; settings: STIB 900, 6 h; outline: as §3
[16] = system: Trypanosoma brucei rhodesiense; assay: Antitrypanosomal activity against bloodstream form of Trypanosoma brucei rhodesiense STIB 900 assessed as parasite growth inhibition after 16 hrs by Alamar blue assay; assay type: functional; settings: STIB 900, 16 h; outline: as §3
[17] = system: Trypanosoma brucei rhodesiense; assay: Antitrypanosomal activity against bloodstream form of Trypanosoma brucei rhodesiense STIB 900 assessed as parasite growth inhibition after 24 hrs by Alamar blue assay; assay type: functional; settings: STIB 900, 24 h; outline: as §3
[18] = system: Trypanosoma brucei rhodesiense; assay: Antitrypanosomal activity against bloodstream form of Trypanosoma brucei rhodesiense STIB 900 assessed as parasite growth inhibition after 2 hrs by Alamar blue assay; assay type: functional; settings: STIB 900, 2 h; outline: as §3

Row | SMILES | Ratio Ki [1] | IC50 [3] [µM] | Ki (Procathepsin L) [µM] | Ki (Rhodesain) [µM] | solubility [6] [µg/mL] | IC50 (L6) [µM] | logD at 100 µM [8] | Activity [12] [%] | selectivity ratio [13] | other results
1 | N#CC1(NC(=O)[C@H](Cc2ccc(OC(F)(F)F)c(Cl)c2)NC(=O)c2cnn(-c3cccnc3)n2)CC1 | 10 | 0.001 | 0.353 | 0.036 | 4.2 (≈ 8.08 µM) | > 10 | 3.7 |  |  | microsomal CLint at 2 µM [2]: < 10 µL/min/mg; IC50 (Cytochrome P450 3A4): 8 µM; microsomal CLint at 2 µM [4]: 11 µL/min/mg; Papp at 15 h [5]: 4.47 nm/s; clearance [7]: 1.36 L/h/kg; IC50 (Cytochrome P450 2D6): 2 µM; IC50 (Cytochrome P450 2C9): 7 µM; half-life [9]: 0.94 h; fraction unbound [10]: 0.0395; Vd [11]: 0.8 L/kg
2 | N#Cc1ccc(C[C@H](NC(=O)c2cnn(-c3ccc(F)cc3)n2)C(=O)NC2(C#N)CC2)cc1Cl | 36 | 0.006 | 0.253 | 0.007 | < 0.3 | > 10 | 3.63 |  |  | 
3 | CC(C)C[C@H](NC(=O)c1cnn(-c2ccc(F)cc2)n1)C(=O)NC1(C#N)CC1 | 18 to 507 | 2.2 |  | 0.023 | 42 (≈ 109 µM) |  | 3.3 |  |  | 
4 | N#CC1(NC(=O)[C@H](Cc2ccc(Cl)cc2)NC(=O)c2cnn(-c3ccc(F)cc3)n2)CC1 | 507 | 0.006 | 1.52 | 0.003 | < 0.3 | > 10 | 3.97 |  |  | 
5 | N#CC1(NC(=O)[C@H](Cc2ccc(Cl)c(Cl)c2)NC(=O)c2cnn(C3CC(F)(F)C3)n2)CC1 | 3.6 | 0.008 | 0.064 | 0.018 |  | 54.8 |  | 15.8 | 6840 | 
6 | N#CC1(NC(=O)[C@H](Cc2ccc(OC(F)(F)F)c(Cl)c2)NC(=O)c2cnn(C3CCC3)n2)CC1 | 1 | 0.001 | 0.011 | 0.011 | 11 (≈ 22.1 µM) | 48 | 3.88 |  | 48000 | 
7 | N#CC1(NC(=O)[C@H](Cc2ccc(OC(F)(F)F)c(Cl)c2)NC(=O)c2cnn(C3CCNC3)n2)CC1 (stereo partly drawn) | 0.2 | 0.0002 | 0.014 | 0.093 | 253 (≈ 494 µM) | 56 | 1.33 | 0.4 | 280000 | 
8 | CC(C)n1ncc(C(=O)N[C@@H](Cc2ccc(OC(F)(F)F)c(Cl)c2)C(=O)NC2(C#N)CC2)n1 | 0.2 | 0.004 | 0.004 | 0.018 | 4 (≈ 8.25 µM) | > 10 | 4.61 |  |  | microsomal CLint at 2 µM [2]: 11 µL/min/mg; microsomal CLint at 2 µM [4]: 26 µL/min/mg; Papp at 15 h [5]: 1.38 nm/s; clearance [7]: 1.97 L/h/kg; half-life [9]: 1.53 h; fraction unbound [10]: 0.0826; Vd [11]: 3 L/kg
9 | N#CC1(NC(=O)[C@H](Cc2ccc(OC(F)(F)F)c(Cl)c2)NC(=O)c2cnn(C3COC3)n2)CC1 | 0.8 | 0.003 | 0.025 | 0.031 | 4 (≈ 8.02 µM) | 96 | 2.58 | 43.1 | 32000 | 
10 | N#CC1(NC(=O)[C@H](Cc2ccc(OC(F)(F)F)c(Cl)c2)NC(=O)c2cnn(C3CC(F)(F)C3)n2)CC1 | 1.5 | 0.009 | 0.076 | 0.041 | 2.2 (≈ 4.13 µM) | 50 | 3.89 |  | 5560 | 
11 | Cn1ncc(C(=O)N[C@@H](Cc2ccc(OC(F)(F)F)c(Cl)c2)C(=O)NC2(C#N)CC2)n1 | 0.7 | 0.04 | 0.015 | 0.023 | 53 (≈ 116 µM) | > 10 | 3.09 | 53.6 |  | microsomal CLint at 2 µM [2]: < 10 µL/min/mg; IC50 (Cytochrome P450 3A4): > 50 µM; microsomal CLint at 2 µM [4]: < 10 µL/min/mg; Papp at 15 h [5]: 1.2 nm/s; clearance [7]: 1.37 L/h/kg; IC50 (Cytochrome P450 2D6): 6 µM; IC50 (Cytochrome P450 2C9): > 50 µM; half-life [9]: 1.52 h; fraction unbound [10]: 0.226; Vd [11]: 2.7 L/kg
12 | Nc1nc(N)nc(Nc2ccc([As]3SCC(CO)S3)cc2)n1 (stereo not drawn) [MELARSOPROL] |  | 0.004 to 0.009 |  |  |  |  |  |  |  | IC50 [14]: 0.026 µM; IC50 [15]: 0.099 µM; IC50 [16]: 0.086 µM; IC50 [17]: 0.044 µM; IC50 [18]: > 0.18 µM
13 | N#CC1(NC(=O)[C@H](Cc2ccc(OC(F)(F)F)c(Cl)c2)NC(=O)c2cnn(C3CCOCC3)n2)CC1 | 6.2 | 0.013 | 0.112 | 0.018 | 90 (≈ 171 µM) | > 100 | 3.33 |  |  | 
14 | N#CC1(NC(=O)[C@H](Cc2ccc(OC(F)(F)F)c(Cl)c2)NC(=O)c2cnn(-c3ccccc3)n2)CC1 | 28 | 0.005 | 0.0817 | 0.0029 | < 0.3 | 17.9 |  |  | 3580 | IC50 [14]: 0.462 µM; IC50 [15]: > 1 µM; IC50 [16]: > 1 µM; IC50 [17]: 0.556 µM; IC50 [18]: > 1 µM
15 | N#CC1(NC(=O)[C@H](Cc2ccc(Cl)c(Cl)c2)NC(=O)c2cnn(C3COC3)n2)CC1 | 2.4 | 0.008 | 0.078 | 0.033 |  | > 100 |  | 45.3 |  | 
16 | N#CC1(NC(=O)[C@H](Cc2ccc(OC(F)(F)F)c(Cl)c2)NC(=O)c2cnn(-c3ccncc3)n2)CC1 | 5 | 0.0006 | 0.082 | 0.016 | 5.2 (≈ 10 µM) | > 10 | 3.69 | 43.3 |  | 
